# HTRA1 inh: HTRA1 serine protease inhibitors, primary screen, biochemical, fluorescence polarization, HTS | Q92743 | recombinant HTRA1, FP-rhodamine activity-based probe | inhibition, % at 5.96 µM | actives 0.5% (n = 340,000); in the data active = inhibition above about 36%;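 note: 0% = enzyme with DMSO and 100% = wells lacking enzyme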
# ABHD4 inh: ABHD4 inhibitors, primary screen, biochemical, fluorescence polarization, mouse; (Lyso)-N-acylphosphatidylethanolamine lipase (Mus musculus), Q8VD66; purified mABHD4, FP-Rh probe fluorescence polarization; inhibition, % at 8.92 µM; actives 0.54% (n = 370,000); AID 720543, 2013;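 active = inhibition exceeding the mean over every tested compound plus 3 SD, cut at about 30% in these data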;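 note: 0% = plate median of compound wells and 100% = S159A mutant with DMSO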
# Target sequence (Q8VD66 whole entry, looked up): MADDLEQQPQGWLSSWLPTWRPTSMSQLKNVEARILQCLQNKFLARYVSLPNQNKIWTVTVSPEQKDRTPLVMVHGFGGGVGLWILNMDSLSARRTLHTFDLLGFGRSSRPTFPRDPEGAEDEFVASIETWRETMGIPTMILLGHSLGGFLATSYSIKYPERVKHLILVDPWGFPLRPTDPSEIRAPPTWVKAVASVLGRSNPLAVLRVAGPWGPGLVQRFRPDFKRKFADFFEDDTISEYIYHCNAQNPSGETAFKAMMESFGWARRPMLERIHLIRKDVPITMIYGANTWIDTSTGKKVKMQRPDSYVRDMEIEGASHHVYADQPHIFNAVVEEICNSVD
#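 Assay system: wild-type mouse ABHD4 protein; compound: single nominal dose of 8.92 µM, 0.89% DMSO final; schedule: 45 min + 60 min at 25 °C; measured by: FP readout, ex 525 nm / em 598 nm; evaluation: % inhibition of FP-Rh probe binding versus controls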
# SIAE primary: human SIAE inhibitors, primary screen, biochemical, fluorescence polarization, FP-Rh probe, 1536-well HTS; Sialate O-acetylesterase (Homo sapiens), Q9HAT2; inhibition, % at 9.66 µM; SIAE FP-Rh probe binding; actives 0.69% (n = 370,000);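 active = inhibition above a cutoff: mean of compounds within the control limits plus 3 SD of those, cut at about 17% in these data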;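 note: 0% = plate median of compound wells and 100% = probe without SIAE protein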
# TCR CD3 inh: inhibitors of human TCR-CD3 interaction, primary screen, biochemical, fluorescence, TAMRA-labeled TCR probe; T-cell receptor (TCR); inhibition, % at 9.4 µM; actives 0.37% (n = 360,000); AID 651800, 2012; in the data active = inhibition above about 19%;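 note: recombinant mutant TCR 2C K166C tagged with TAMRA read by polarization; 0% = receptor in buffer alone and 100% = receptor with positive control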
# PRMT1 inh: PRMT1 methyltransferase inhibitors, primary screen, biochemical, fluorescence polarization. Protein arginine N-methyltransferase 1 (Homo sapiens), Q99873. inhibition, % at 2.79 µM. AID 652257, 2013. recombinant PRMT1, activity-based probe fluorescence polarization. actives 1.3% (n = 370,000);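 active = inhibition above about 21% made by adding two undisclosed values, limit read from the data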
# SIAE confirm: human SIAE inhibitors, retest, confirmation, biochemical, fluorescence polarization, FP-Rh probe, triplicate; AID 1117263, 2014; SIAE FP-Rh activity-based probe; actives 13% (n = 2,300); shares compounds with SIAE primary; inhibition, % at 9.66 µM;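 active = mean inhibition of the replicates above the hit cutoff set in the primary screen, cut at about 17% in these data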;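 note: 0% = SIAE with DMSO and probe and 100% = probe without SIAE; inhibitors lower polarization as more probe stays unbound to SIAE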
# An asterisk follows results filed as active; · = no result shown. Only some compounds are listed: those with a hit (about 2.7% of all), similar ones and a draw of the others.
SMILES,HTRA1 inh,ABHD4 inh,SIAE primary,TCR CD3 inh,PRMT1 inh,SIAE confirm
CCCCOc1ccc(C2OC34CCCCC3C(C#N)(C#N)C2(C#N)C(=N)O4)cc1 (stereo not given),25.1,·,·,·,·,·
CC(=O)N1CCC2(CC1)C/C(=N\NC(=S)Nc1ccccc1C)c1cc(O)ccc1O2,9.6,15.2,18.3*,3.5,2.4,6.7
COC(=O)C1=C(C)N(Cc2ccc(C(F)(F)F)cc2)C(=NCc2ccccc2C(F)(F)F)NC1c1ccc(Cl)cc1 (stereo not given),·,4.7,-5.9,-3.6,4.6,·
COc1ccc(-c2nc(NC(=O)c3[nH]c(C)c(C(C)=O)c3C)sc2C)cc1,-14.8,4.5,26.7*,2.6,8.4,-2.4
Cc1[nH][nH]c(=O)c1N=Nc1ccccc1Cl,3.7,-4.5,-0.6,-2.0,1.8,·
Cc1cccc(OCC(=O)NCc2ccccc2)c1,1.6,8.8,-5.3,0.2,0.1,·
Cc1cc(NS(=O)(=O)c2ccc(NC(=O)CSc3nnc(-c4ccco4)n3-c3ccc(Cl)cc3)cc2)nc(C)n1,·,-1.9,-4.2,·,4.8,·
O=C(NCCc1csc(-c2cccnc2)n1)c1ccc(Br)o1,-2.6,-2.0,17.5*,6.0,7.9,-0.9
O=C(O)CCCn1cc(NC(=O)c2cccc(F)c2)cn1,11.5,-0.2,19.7*,3.6,-3.9,1.1
COc1cc(/C=C/C(=O)OCC(=O)N2CCc3ccccc3C2)ccc1O,1.4,3.5,21.2*,3.8,-0.7,0.7
C[C@H](CO)N1C[C@H](C)[C@H](CN(C)S(=O)(=O)c2cccs2)Oc2ncc(Br)cc2C1=O,·,2.7,-2.0,1.4,-1.3,·
CC(C)[C@@H](C)/C=C/[C@@H](C)[C@H]1CC[C@@H]2[C@]1(C)CCC1[C@]23C=C[C@]2(C[C@@H](O)CC[C@]12C)N(c1cnccn1)O3 (stereo not given in full),·,-6.9,·,-1.0,-1.8,·
Cc1ccc(-c2n[nH]c(=S)n2C)cc1,-0.1,2.2,13.5,-12.6,1.0,·
O=c1c2cn[nH]c2[nH]c(=S)n1-c1cccc2ccccc12,-5.9,0.3,22.6*,8.9,8.8,3.5
COc1ccc(NC(=S)Nc2nc(CC(=O)Nc3ccccc3OC)cs2)cc1,-18.6,-6.2,21.1*,4.2,1.3,6.6
OCCN1CN(c2ccccc2)C(=S)N(c2ccccc2)C1,·,-0.2,-0.9,-7.5,6.7,·
CC(=O)Oc1c2occc2cc2ccc(=O)oc12,14.0,13.8,19.7*,-0.2,1.9,2.3
Cc1ccc(C)c(OCc2nc3ccccc3[nH]2)c1,-5.5,-0.5,37.1*,1.8,-2.1,4.6
COc1cc(NC(=O)c2cc3ccccc3cc2O)c(OC)cc1Cl,-8.2,6.6,18.3*,-4.5,2.0,5.7
CC12CN3CCN(CC(C3)/C1=N/N=C/c1cccc([N+](=O)[O-])c1)C2,3.1,-0.7,17.2*,0.7,-6.1,-0.5
O=C(CCc1ccccc1)N[C@H]1[C@H](OCc2ccccc2)CCC[C@@]12C(=O)N(Cc1ccccc1)c1ccc(-c3ccccn3)cc12,·,3.5,1.6,·,-0.2,·
COc1ccc(-c2nc3c(C)cc(Br)cn3c2Cc2ccccc2C(F)(F)F)cc1OC,·,-1.1,-1.7,12.1,-0.3,·
CCN(CC)C(=O)c1cn(-c2cccc(OC)c2)c(=O)c2ccccc12,6.6,0.4,20.6*,1.8,0.4,-3.0
Cc1ccc(S(=O)(=O)CS(=O)(=O)c2ccc(C)cc2)cc1,-3.0,-2.5,0.8,3.6,-3.4,·
CCC(=O)/C=C1/Sc2ccc(OC)cc2N1CC,9.5,3.3,-0.3,-1.2,8.8,·
Nn1c(SCc2cn3ccccc3n2)nnc1-c1ccncc1,10.4,7.0,0.4,5.9,-0.8,·
NS(=O)(=O)c1ccc(N/N=C/C=C/c2ccccc2[N+](=O)[O-])cc1,8.0,3.3,23.9*,1.5,-2.2,0.5
NC(Cc1ccc(C(F)(F)F)cc1)c1csc(NC(=O)Nc2ccccc2Cl)n1 (stereo not given),·,2.5,19.6*,0.7,-4.4,21.4*
